# Experimental data from paper PMC11529722 (Science Advances, 2024).
# Key:
# C3a in human serum = experiment: C3a complement activation ELISA; settings: human serum 4 hours; P1 at 9.9 and 33 μM (3 and 10 mg/kg); n = 4
# Procedure, shortened: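 Test compound incubated in human serum at 1:250 and 1:500 (compound:serum) for 4 h, then diluted. C3a ELISA: 2 h in C3a antibody-coated wells with shaking, 3 washes, biotin primary antibody 1 h, washes, streptavidin 1 h, substrate 30 min, absorbance 450 nm. Cobra venom factor positive control; DPBS vehicle.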
# C57BL/6J mice [1] = experiment: Toxicity in C57BL/6J mice: histopathology scoring; type: in vivo, mouse; settings: C57BL/6J WT mice, 3 mg/kg with respect to peptide, Alzet osmotic pump, 8 weeks, blinded pathologist
# Procedure, shortened: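 Male C57BL/6J mice, three groups of n = 3–4. Saline, peptide or polymer (3 mg/kg with respect to peptide) given by subcutaneous osmotic pump for 8 weeks.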
# C57BL/6J mice [2] = experiment: Toxicity in C57BL/6J mice: complete blood count; type: in vivo, mouse; settings: C57BL/6J WT mice, 3 mg/kg with respect to peptide, Alzet osmotic pump, 8 weeks
# Procedure, shortened: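 Healthy male C57BL/6J mice in three groups (n = 3 to 4 per group) received test compound at 3 mg/kg with respect to peptide, or saline as negative control, via subcutaneously implanted osmotic pump for 8 weeks.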
# [3] = tested on: pronase, chymotrypsin, elastase; experiment: Enzyme degradation resistance by SDS-PAGE; type: in vitro ADME; settings: treated separately with pronase, chymotrypsin and elastase for 1 hour, Coomassie Blue
# R6/2 mice [4] = experiment: In vivo efficacy in HD R6/2 mice: body weight, survival, behavior; design: species or system mouse
# Procedure, shortened: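 Male hemizygous R6/2 mice (HD exon 1, 100–150 CAG) and WT littermates. Saline, peptide (3 mg kg⁻¹ day⁻¹) or polymer (1.69 mg kg⁻¹ day⁻¹) given by subcutaneous 28-day osmotic pump from 6 weeks; pump replaced after 4 weeks. Weekly tail suspension 20 s, weeks 7–13, clasping scored 0–3. Body weight and survival recorded throughout. 13–32 mice/group for behaviour.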
# R6/2 mice [5] = experiment: Neuropathology in striatum of R6/2 mice; type: in vivo, mouse; settings: 13-week-old R6/2 mice
# red blood cells = experiment: Hemocompatibility: hemolysis; settings: human red blood cells in PBS, 37°C, 1 hour, absorbance 405 nm, n = 4
# Procedure, shortened: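 Na citrate-anticoagulated whole human blood spun 500g 5 min. Plasma replaced with 150 mM NaCl; wash repeated twice more; RBCs resuspended in PBS. Compound added 1:20 (v/v) to RBC suspension, 37°C 1 h, n = 4. Spun 500g 5 min; supernatant transferred for reading. 20% Triton X-100 positive control; PBS vehicle.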
# R6/2 mice [6] = experiment: VCP level in striatal mitochondrial fractions of R6/2 mice; type: in vivo, mouse; settings: 13-week-old R6/2 mice, WB, ATPB loading control
# Procedure, shortened: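 Striatum of 13-week-old pump-dosed mice homogenised in 250 mM sucrose, 20 mM Hepes pH 7.5, 10 mM KCl, 1.5 mM MgCl₂, EDTA/EGTA. Passed 20× through a 25-gauge needle, iced 30 min. Spun 800g 10 min, then supernatant 10,000g 20 min at 4°C; pellet washed and re-spun. Mitochondria lysed in 1% Triton X-100; VCP Western blot, ATPB loading control.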
# VCP protein = VCP protein (Homo sapiens, UniProt P55072); experiment: BLI; type: binding; settings: immobilized VCP
# Procedure, shortened: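 Anti-His biosensor hydrated, then His-tagged VCP (50 µg/ml in sodium acetate buffer, pH 6.5) immobilized. Test compound (peptide or polymer) dissolved in tris buffer (pH 8.4) and run over a range of concentrations as analyte. KD, on-rate (ka) and off-rate (kd) were measured for each analyte by biolayer interferometry (BLItz).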
# HdhQ111 cells = experiment: Mitochondrial fragmentation assay; type: cell-based, mouse; settings: 3 μM three times for 3 days, anti-Tom20, at least 95 cells per group, n = 3
# Procedure, shortened: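 HdhQ111 cells dosed at 3 μM three times over 3 days. Fixed in 4% PFA 20 min, permeabilised with 0.1% Triton X-100, blocked with 2% goat serum. Anti-Tom20 (1:4000) overnight at 4°C, Alexa 488 secondary 2 h RT, Hoechst nuclei stain. Confocal imaging; % cells with fragmented mitochondria, ≥95 cells/group, ≥3 independent replicates.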
# pepsin [7] = target: pepsin (Sus scrofa, UniProt P00791); experiment: Enzymatic degradation assay with pepsin by HPLC; type: in vitro ADME; settings: pepsin 0.1 μM, pH 2, peptide 200 μM, 37°C, up to 150 min, analytical HPLC
# elastase = experiment: elastase; settings: set for optimal enzyme activity, up to 1 hour
# pronase = experiment: pronase; settings: set for optimal enzyme activity, up to 1 hour
# pepsin [8] = experiment: pepsin in hydrochloric acid solution; settings: 37°C, up to 150 min
# chymotrypsin = experiment: chymotrypsin; settings: set for optimal enzyme activity, up to 1 hour
# Chain of VCP protein (P55072 whole entry, species assumed): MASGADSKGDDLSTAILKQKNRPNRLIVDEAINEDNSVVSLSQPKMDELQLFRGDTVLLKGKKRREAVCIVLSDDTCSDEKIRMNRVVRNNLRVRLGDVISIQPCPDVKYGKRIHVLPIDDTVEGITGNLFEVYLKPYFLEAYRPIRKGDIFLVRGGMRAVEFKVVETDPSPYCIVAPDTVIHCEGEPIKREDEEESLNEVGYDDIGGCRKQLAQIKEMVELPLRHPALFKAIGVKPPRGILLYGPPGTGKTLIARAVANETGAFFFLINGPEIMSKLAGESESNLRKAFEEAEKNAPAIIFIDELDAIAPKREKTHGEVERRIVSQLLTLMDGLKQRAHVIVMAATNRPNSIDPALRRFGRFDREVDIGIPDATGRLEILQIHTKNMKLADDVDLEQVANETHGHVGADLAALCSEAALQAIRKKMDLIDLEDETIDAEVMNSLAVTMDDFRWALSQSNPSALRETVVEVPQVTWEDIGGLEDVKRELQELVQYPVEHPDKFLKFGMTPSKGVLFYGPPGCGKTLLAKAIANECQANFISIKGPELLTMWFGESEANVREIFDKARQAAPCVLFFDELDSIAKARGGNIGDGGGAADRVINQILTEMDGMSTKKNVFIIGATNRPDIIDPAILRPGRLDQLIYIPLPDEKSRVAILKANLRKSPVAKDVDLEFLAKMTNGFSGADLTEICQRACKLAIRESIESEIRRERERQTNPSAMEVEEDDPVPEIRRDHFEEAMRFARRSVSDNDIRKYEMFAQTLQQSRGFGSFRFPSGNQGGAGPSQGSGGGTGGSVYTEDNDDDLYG
# Chain of pepsin (Sus scrofa, UniProt P00791) (P00791 60-385): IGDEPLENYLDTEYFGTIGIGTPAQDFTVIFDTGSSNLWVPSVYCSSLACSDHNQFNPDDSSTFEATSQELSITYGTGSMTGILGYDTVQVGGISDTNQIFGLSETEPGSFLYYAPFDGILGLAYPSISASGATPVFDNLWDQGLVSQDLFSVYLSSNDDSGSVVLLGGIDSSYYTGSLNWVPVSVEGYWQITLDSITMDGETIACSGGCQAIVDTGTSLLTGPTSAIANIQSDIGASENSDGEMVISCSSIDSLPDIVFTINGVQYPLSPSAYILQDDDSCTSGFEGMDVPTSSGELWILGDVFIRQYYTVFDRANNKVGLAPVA
sequence,measurement,setting,value
HVLVMSATRR [P1],C3a complement activation compared to vehicle,C3a in human serum,did not show a statistically significant difference in activity
same,organ pathology vs saline control group,C57BL/6J mice [1],no significant differences in pathology
same,complete blood count and blood chemistry profile vs saline,C57BL/6J mice [2],no significant deviation of any markers
same,molecular weight after enzyme treatment (gel electrophoresis),[3],maintained molecular weight
same,effects of treatment on WT mice,"R6/2 mice [4]; WT littermates, P1 1.69 mg kg^−1 day^−1, 6 to 13 weeks of age","no significant effects on motor activity, body weight, or neuropathology"
same,body weight vs R6/2 saline control,"R6/2 mice [4]; male R6/2 mice, 3 mg kg^−1 day^−1 per peptide (P1 1.69 mg kg^−1 day^−1), Alzet pump, 6 to 13 weeks of age",significantly inhibiting weight loss
same,survival vs R6/2 saline control,"R6/2 mice [4]; male R6/2 mice, 3 mg kg^−1 day^−1 per peptide, Alzet pump, 6 to 13 weeks of age",extended survival
same,clasping times compared to HV3-TAT-treated mice,"R6/2 mice [4]; male R6/2 mice, tail suspension test",shorter clasping times
same,hindlimb clasping behavior,"R6/2 mice [4]; male R6/2 mice, tail suspension test weekly, 3 mg kg^−1 day^−1 per peptide, Alzet pump",attenuated the clasping behavior
same,striatal BDNF level compared to the HV3-TAT treatment group,R6/2 mice [5]; Western blot,significantly higher level of BDNF
same,mtHtt aggregates in striatum vs saline-treated R6/2 mice,"R6/2 mice [5]; anti-Htt EM48 staining, n = 6",reduced number of mtHtt aggregates
same,DARPP-32 immunohistochemical staining in striatum,R6/2 mice [5]; n = 6,Enhanced levels of DARPP-32
same,hemolytic activity compared to vehicle control,red blood cells,nonsignificant
same,VCP level on striatal mitochondria,R6/2 mice [6],blocks aberrant VCP mitochondrial translocation
same,fold decrease in dissociation constant compared to the HV3-TAT peptide,VCP protein,150 fold
same,koff,VCP protein; dissociation rate constant,2.5e-05 s⁻¹
same,mitochondrial fragmentation vs vehicle,HdhQ111 cells,marked reduction in the number of fragmented mitochondria
same,cleavage by pepsin,pepsin [7],no cleavage observed
HVLVMSATRR,not cleaved,elastase,maintained molecular weight after 1 hour
same,not cleaved,pronase,maintained molecular weight after 1 hour
same,not cleaved,pepsin [8],no cleavage observed for up to 150 min
same,not cleaved,chymotrypsin,maintained molecular weight after 1 hour
